Calls of active or inactive are those of the source. The rule behind the calls is not given here.
Assays:
[1] = system: Plasmodium falciparum; experiment: Non-competitive inhibition of Plasmodium falciparum IspD at 19.5 to 625 uM in presence of CTP by lineweaver-burk plot analysis; conditions: dose 19.5-625 µM
Summary of the method: (§1)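 LC-MS IspD assay without coupling enzymes: 0.1 μM PfIspD, 2.0 mM MgCl2 in 100 mM Tris-HCl pH 7.6, 1 mM DTT, preincubated with inhibitor 10 min at 37 °C. One substrate varied 0–500 μM with the other at 500 μM; 40 min at 37 °C, heat-stopped at 95 °C. CDP-ME product quantified by HILIC LC-MS/MS with internal standard; Lineweaver–Burk plots.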

[2] = system: Plasmodium falciparum; experiment: Uncompetitive inhibition of Plasmodium falciparum IspD at 19.5 to 625 uM in presence of MEP by lineweaver-burk plot analysis; conditions: dose 19.5-625 µM; summary of the method: as §1

In the case of N#Cc1ccc(NC(=O)Nc2cccc(S(=O)(=O)N3CCCC3)c2)cc1, the inhibition [1] is reported as “Active” and the inhibition [2] is reported as “Active”.

From ChEMBL document CHEMBL6120953, “Targeting Plasmodium falciparum IspD in the Methyl-d-erythritol Phosphate Pathway: Urea-Based Compounds with Nanomolar Potency on Target and Low-Micromolar Whole-Cell Activity” (J Med Chem, 2024)
